Data as given in PubChem BioAssay.
Results filed as inconclusive are left out.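 The calls were made as follows, unless noted: active = growth inhibition above 25% in both replicates, a cutoff set 3 SD above the mean; inconclusive = above 25% in only one replicate; inactive = the rest.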

What was measured:
[1] = OD615 S. cerevisiae growth inhibition, permissive medium, pilot counter-assay, permissive growth control for S. cerevisiae lifespan shortening project (AID 705); conditions: OD615, 24 h, at 10 µM, stronger effect = higher value
In short: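 System: engineered DeaD yeast; Medium: permissive raffinose/galactose medium; Compound dosing: 10 µM single dose, 0.25% DMSO; Incubation: 4 h cell pre-growth, 24 h exposure at 30 °C; Technique: OD at 615 nm; Evaluation: growth inhibition from lowered OD615 after 24 h.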

[2] = Restrictive medium S. cerevisiae growth inhibition, OD615, pilot screen of yeast lifespan reduction project, restrictive growth control (AID 706;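 active = growth inhibition above a set limit, 3 SD over mean compound inhibition, in both replicates, cut at about 43% in these data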;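 also: modified DeaD lifespan yeast strain shifted to restrictive glucose medium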); conditions: OD615, 48 h, at 10 µM, stronger effect = higher value
In short: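 Material: modified S. cerevisiae; buffer or medium: CSMM-D glucose medium; doses: one concentration, 10 µM final, 0.25% DMSO; incubation: 48 h compound exposure at 30 °C; detection: optical density at 615 nm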

[3] = viability gain of MRP-1-high H69AR cells under doxorubicin, pilot screen, MRP-1 activator project, CellTiter-Glo, duplicate (AID 807;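 active = viability increase at or above a cutoff of the median across tested compounds plus 3 SD, cut at about 8.5% in these data, passing the limit was not always enough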;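 also: compound pretreatment 18-22 h then 72 h combined with doxorubicin; 0% = doxorubicin alone and 100% = vehicle without doxorubicin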); conditions: H69AR viability with doxorubicin, CellTiter-Glo luminescence; at 10 µM; stronger effect = higher value
[4] = growth suppression of beta-catenin knockout HCT116, pilot screen, human colon tumor cells (AID 823;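 active = cell viability at or below a set limit in both duplicate runs, the limit being the all-compound median minus 4 SD, cut at about 23% in these data, passing the limit was not always enough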;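 also: 0% = wells killed by 20 µM Hyamine and 100% = untreated DMSO cell wells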); conditions: CellTiter-Glo, 60 h, at 10 µM, stronger effect = lower value
[5] = growth suppression of PTEN-deleted HCT116, pilot screen, cell-based, HCT116 clonal line, CellTiter-Glo (AID 824;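 active = viability at or below 27.92% in each of two runs, the all-compound median minus 4 SD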;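 also: 0% = 20 µM Hyamine control and 100% = vehicle cell control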); conditions: 60 h, at 10 µM, stronger effect = lower value
[6] = inhibitors of the yeast RAM network, pilot screen, dse1pr::URA3 reporter, 5-FOA selection (AID 869;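 active = inhibition over a set limit, the all-compound mean plus 3 SD, in both replicate runs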;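 also: 0% = DMSO wells with no growth and 100% = 10 µM 1-NA-PP1 with full growth; RAM network block rescues cells from 5-FOA so hits raise OD615 growth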); conditions: S. cerevisiae dse1pr::URA3 5-FOA growth, OD615, 2 d; at 10 µM; stronger effect = higher value; strain carries analog-sensitive mutant Cbk1 kinase
[7] = RAM signaling pathway blockade in yeast – S. cerevisiae, Pdr1DBD-CYC8 efflux-inhibited sensitized strain, primary screen (AID 1298;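 active = RAM network inhibition above 8.4% in each of two replicates, 3 SD over the compound average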;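 also: 0% = DMSO untreated cells without growth and 100% = 10 µM 1-NA-PP1 full growth; higher means more yeast growth rescued from 5-FOA killing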); conditions: S. cerevisiae cbk1-as DSE1-URA3 strain, 5-FOA growth OD615, 2 d; at 50 µM; stronger effect = higher value

Cc1c(C#N)c2ccccc2n1CCOc1ccccc1F
inactive: growth inhibition [1] -5.92% | growth inhibition [2] -11.9% | viability increase [3] 1.94% | viability [4] 69.8% | viability [5] 68.5% | inhibition [6] 2.25% | RAM network inhibition [7] 6.77%

CN1C(=O)CC(N2CCC(c3nc4ccccc4[nH]3)CC2)C1=O (configuration not stated)
inactive: growth inhibition [1] -11.7% | growth inhibition [2] -11.2% | viability increase [3] -0.66% | viability [4] 112% | viability [5] 98.9% | inhibition [6] 3.77% | RAM network inhibition [7] 3.31%

O=C(OCCN(C1=NS(=O)(=O)c2ccccc21)c1ccc(Cl)cc1)c1ccco1
inactive: growth inhibition [1] -15.9% | growth inhibition [2] -5.49% | viability increase [3] -5.7% | viability [4] 82.2% | viability [5] 91.5% | inhibition [6] 1.44% | RAM network inhibition [7] 4.02%

CCN1C(=O)c2cccc3c(NC(=O)c4ccc(S(=O)(=O)N5CCOCC5)cc4)ccc1c23
inactive: growth inhibition [1] 14.5% | growth inhibition [2] 3.86% | viability increase [3] -6.36% | viability [4] 65.6% | viability [5] 65.8% | inhibition [6] 1.11% | RAM network inhibition [7] 2.6%

Cc1cc2cc(CNC(=O)Cc3cccs3)ccc2n1C
inactive: growth inhibition [1] -14.6% | growth inhibition [2] 3.17% | viability increase [3] -4.96% | viability [4] 74.9% | viability [5] 69% | inhibition [6] 3.38% | RAM network inhibition [7] 8.91%

Cc1nc2sc(C(c3ccco3)N3CCC(C)CC3)c(O)n2n1 (configuration not stated)
inactive: growth inhibition [1] -6.81% | growth inhibition [2] 1.09% | viability increase [3] -1.29% | viability [4] 102% | viability [5] 103% | inhibition [6] 0.77% | RAM network inhibition [7] 2.81%

Cc1ccc(-c2nc(CS(=O)CC(=O)NCCCN3CC(C)CC(C)C3)c(C)o2)cc1 (configuration not stated)
inactive: growth inhibition [1] -14.2% | growth inhibition [2] -13.2% | viability increase [3] -4.27% | viability [4] 77.5% | viability [5] 79.1% | inhibition [6] 0.255% | RAM network inhibition [7] 2.65%

O=C(O)C1CCCN1S(=O)(=O)c1cc(Cl)ccc1Cl (configuration not stated)
inactive: growth inhibition [1] -3.73% | growth inhibition [2] -6.05% | viability increase [3] 1.55% | viability [4] 92.5% | viability [5] 102% | inhibition [6] 0.535% | RAM network inhibition [7] 4.12%

Cc1ccc(-n2ncc3c(=O)[nH]c(SCC(=O)N4CCCC4)nc32)cc1C
inactive: growth inhibition [1] -6.01% | growth inhibition [2] -4.8% | viability increase [3] -4.32% | viability [4] 105% | viability [5] 91.8% | inhibition [6] 1.81% | RAM network inhibition [7] 1.73%

NC(=O)CC1NC(=O)c2ccccc21 (configuration not stated)
inactive: growth inhibition [1] -11.7% | growth inhibition [2] -6.05% | viability increase [3] 0.12% | viability [4] 91.7% | viability [5] 100% | inhibition [6] 1.28% | RAM network inhibition [7] 3.47%

O=C(NCc1cn2ccsc2n1)c1cccs1
inactive: growth inhibition [1] -11.6% | growth inhibition [2] 2.67% | viability increase [3] -2.88% | viability [4] 95.1% | viability [5] 95.8% | inhibition [6] 1.04% | RAM network inhibition [7] 7.64%

COc1ccc(C2N(c3cc(Cl)ccc3OC)C(=O)C3CCCN32)cc1OC (configuration not stated)
inactive: growth inhibition [1] -8.95% | growth inhibition [2] -8.17% | viability increase [3] -1.86% | viability [4] 106% | viability [5] 95.9% | inhibition [6] 1.02% | RAM network inhibition [7] 7.33%

O=S(=O)(c1ccc(Cl)c(Cl)c1)N1CCc2nc3ccccc3n2CC1
inactive: growth inhibition [1] -5.17% | growth inhibition [2] 4.47% | viability increase [3] -1.28% | viability [4] 98.9% | viability [5] 102% | inhibition [6] 1.75% | RAM network inhibition [7] 6.73%

CC(C)N(Cc1nc(-c2ccccc2)no1)C(=O)c1ccc(Cl)cc1
inactive: growth inhibition [1] -9.85% | growth inhibition [2] -12% | viability increase [3] 2.12% | viability [4] 80.7% | viability [5] 76.2% | inhibition [6] 3.25% | RAM network inhibition [7] 6.42%

CCOc1cc2c(cc1OCC)C(c1ccc(O)c(OC)c1)NCC2 (configuration not stated)
inactive: growth inhibition [1] -5.95% | growth inhibition [2] -11.5% | viability increase [3] -3.12% | viability [4] 75.3% | viability [5] 81.6% | inhibition [6] 2.12% | RAM network inhibition [7] 1.63%

O=C(c1cc2nc(-c3ccco3)cc(C(F)(F)F)n2n1)N1CCCCCC1
inactive: growth inhibition [1] -9.02% | growth inhibition [2] -9.3% | viability increase [3] -3.73% | viability [4] 86.3% | viability [5] 83.7% | inhibition [6] 0.805% | RAM network inhibition [7] 3.38%

COc1ccc(C2C(C(N)=O)=C(C)Nc3nc(-c4ccccc4)nn32)cc1OC (configuration not stated)
inactive: growth inhibition [1] -4.7% | growth inhibition [2] -8.15% | viability increase [3] -1.13% | viability [4] 95.3% | viability [5] 95.2% | inhibition [6] 0.78% | RAM network inhibition [7] -0.68%

COc1ccc(N2C(=O)c3ccccc3NC23CCCCC3)cc1
inactive: growth inhibition [1] -13.4% | growth inhibition [2] -9.03% | viability increase [3] -1.34% | viability [4] 94.8% | viability [5] 91.5% | inhibition [6] 0.47% | RAM network inhibition [7] 1.91%

COc1ccc(-c2nc(CS(=O)CC(=O)NCCC3=CCCCC3)c(C)o2)cc1 (configuration not stated)
inactive: growth inhibition [1] 0.225% | growth inhibition [2] 9.63% | viability increase [3] -4.36% | viability [4] 77.1% | viability [5] 79.6% | inhibition [6] 0.475% | RAM network inhibition [7] 3.02%

Cc1cccc(NC(=O)CCNS(=O)(=O)c2cccc3nsnc23)c1
inactive: growth inhibition [1] -7.62% | growth inhibition [2] -12.6% | viability increase [3] -2.32% | viability [4] 94.5% | viability [5] 90.7% | inhibition [6] 1.34% | RAM network inhibition [7] 1.66%

O=C(CSc1n[nH]c(-c2ccccc2)n1)c1ccccc1
inactive: growth inhibition [1] -0.485% | growth inhibition [2] 16.9% | viability increase [3] -0.56% | viability [4] 95.8% | viability [5] 95.5% | inhibition [6] 1.01% | RAM network inhibition [7] 2.45%

Cn1c(C(=O)NCCN2CCc3ccccc3C2)cc2c(=O)n(C)c3ccccc3c21
inactive: growth inhibition [1] -2.54% | growth inhibition [2] 4.4% | viability increase [3] -4.36% | viability [4] 70.4% | viability [5] 72.5% | inhibition [6] 2.96% | RAM network inhibition [7] 1.02%

COc1ccc(OC)c2sc(NC(=O)C3CC3)nc12
inactive: growth inhibition [1] 1.08% | growth inhibition [2] 5.55% | viability increase [3] -3.24% | viability [4] 99.7% | viability [5] 90.3% | inhibition [6] 1.25% | RAM network inhibition [7] 6.06%

Cn1cccc1Cc1nnc(SCC(=O)N2CCCC2)n1CCc1ccccc1
inactive: growth inhibition [1] 1.38% | growth inhibition [2] 16.7% | viability increase [3] -1.41% | viability [4] 103% | viability [5] 102% | inhibition [6] 0.04% | RAM network inhibition [7] 1.63%

Cc1cc(C)c(C#N)c(SCC(=O)c2cccs2)n1
inactive: growth inhibition [1] -9.34% | growth inhibition [2] 1.01% | viability increase [3] -4.41% | viability [4] 78% | viability [5] 84.8% | inhibition [6] 1.6% | RAM network inhibition [7] 0.97%

CC(C)NC(=O)C1CCCN(c2nnc(-n3cccc3)s2)C1 (configuration not stated)
inactive: growth inhibition [1] -0.35% | growth inhibition [2] 14.8% | viability increase [3] -3.11% | viability [4] 108% | viability [5] 97.6% | inhibition [6] -0.455% | RAM network inhibition [7] 0.02%

Cc1ccc(-n2c3c(cc(C(=O)NCc4ccco4)c2=O)C(=O)CC(C)(C)C3)cc1
inactive: growth inhibition [1] -5.76% | growth inhibition [2] -4.77% | viability increase [3] -5.37% | viability [4] 83% | viability [5] 85.6% | inhibition [6] -0.235% | RAM network inhibition [7] 3.42%

C=CCn1c(C(C)NC(=O)COC)nc2ccccc21 (configuration not stated)
inactive: growth inhibition [1] -2.42% | growth inhibition [2] -4.71% | viability increase [3] -2.08% | viability [4] 98.7% | viability [5] 96.2% | inhibition [6] 0.935% | RAM network inhibition [7] 3.54%

COc1cccc(C(=O)Nc2ccc(S(=O)(=O)Nc3onc(C)c3C)cc2)c1
inactive: growth inhibition [1] -9.3% | growth inhibition [2] -14.8% | viability increase [3] 0.25% | viability [4] 96.1% | viability [5] 97.9% | inhibition [6] 1.99% | RAM network inhibition [7] 7.93%

O=C(NCC1(c2ccccc2)CCOCC1)c1ccc(Br)o1
inactive: growth inhibition [1] -2.18% | growth inhibition [2] -3.91% | viability increase [3] 2.31% | viability [4] 93% | viability [5] 92.3% | inhibition [6] 0.365% | RAM network inhibition [7] 2.97%

Cn1c(SCCSc2nnc(-c3ccccc3)n2C)nnc1-c1ccccc1
inactive: growth inhibition [1] -12.1% | growth inhibition [2] 8.02% | viability increase [3] -0.26% | viability [4] 97.4% | viability [5] 93.8% | inhibition [6] 1.62% | RAM network inhibition [7] 5.17%

CCN(CC)CC(=O)Nc1cc(C)c2c(=O)oc3ccccc3c2n1
inactive: growth inhibition [1] -15.1% | growth inhibition [2] -19.2% | viability increase [3] -3.1% | viability [4] 96.1% | viability [5] 91.6% | inhibition [6] 1.04% | RAM network inhibition [7] 6.81%

CCCCOC(=O)C(C)Oc1ccc(=O)n(-c2ccccc2)n1 (configuration not stated)
inactive: growth inhibition [1] -4.39% | growth inhibition [2] -6.44% | viability increase [3] -1.41% | viability [4] 98% | viability [5] 88.4% | inhibition [6] 1.26% | RAM network inhibition [7] 2.76%

O=C(Sc1nnc(-c2ccccc2)o1)N1c2ccccc2Sc2ccccc21
inactive: growth inhibition [1] 15.4% | growth inhibition [2] 21.9% | viability increase [3] -4.17% | viability [4] 85.1% | viability [5] 89.7% | inhibition [6] 2.49% | RAM network inhibition [7] 3.79%

O=C1CSC(=O)N1CC(O)COc1ccc(Cl)cc1 (configuration not stated)
inactive: growth inhibition [1] 0.955% | growth inhibition [2] -20.5% | viability increase [3] 3.19% | viability [4] 102% | viability [5] 91.9% | inhibition [6] 0.995% | RAM network inhibition [7] 1.1%

CCN1CCN(Cc2ccc(NC(=O)Nc3ccccc3OC)cc2)CC1
inactive: growth inhibition [1] -1.11% | growth inhibition [2] 4.37% | viability increase [3] 0.28% | viability [4] 108% | viability [5] 105% | inhibition [6] 0.235% | RAM network inhibition [7] 2.68%
